ChEMBL document CHEMBL4321880 (J Med Chem, 2020)

Assays:
Cytochrome P450 2C9 = Cytochrome P450 2C9 (Homo sapiens, UniProt P11712); assay: Inhibition of CYP2C9 in human liver microsomes assessed as formation of alpha-hydroxytolbutamide at 1.85 uM using tolbutamide as substrate incubated for 15 mins in presence of NADPH by LC-MS/MS analysis; format: ADME; conditions: 0.25 h
Procedure, shortened: (§1)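 Pooled human liver microsomes with 2 mM NADPH in 100 mM KPO4 pH 7.4, 5 mM MgCl2, 37 °C, technical triplicate, final DMSO 0.2%. Probe (substrate, level, protein, time): 1A2 tacrine 5 μM, 0.2 mg/mL, 10 min; 2B6 bupropion 100 μM, 0.25 mg/mL, 10 min; 2C8 amodiaquine 5 μM, 0.25 mg/mL, 10 min; 2C9 tolbutamide 100 μM, 0.5 mg/mL, 15 min; 2C19 mephenytoin 100 μM, 0.25 mg/mL, 60 min; 2D6 dextromethorphan 5 μM, 0.5 mg/mL, 10 min; 3A4 midazolam 2.5 μM or testosterone 50 μM, 0.25 mg/mL, 10 min. Methanol quench, metabolites measured by LC-MS/MS.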

Cytochrome P450 3A4 [1] = biological target: T1, Cytochrome P450 3A4 (Homo sapiens, UniProt P08684); assay: Inhibition of CYP3A4 in human liver microsomes assessed as formation of 6-beta-hydroxytestosterone at 1.85 uM using testosterone as substrate incubated for 10 mins in presence of NADPH by LC-MS/MS analysis; format: ADME; procedure, shortened: as §1
T1 sequence (P08684 whole entry): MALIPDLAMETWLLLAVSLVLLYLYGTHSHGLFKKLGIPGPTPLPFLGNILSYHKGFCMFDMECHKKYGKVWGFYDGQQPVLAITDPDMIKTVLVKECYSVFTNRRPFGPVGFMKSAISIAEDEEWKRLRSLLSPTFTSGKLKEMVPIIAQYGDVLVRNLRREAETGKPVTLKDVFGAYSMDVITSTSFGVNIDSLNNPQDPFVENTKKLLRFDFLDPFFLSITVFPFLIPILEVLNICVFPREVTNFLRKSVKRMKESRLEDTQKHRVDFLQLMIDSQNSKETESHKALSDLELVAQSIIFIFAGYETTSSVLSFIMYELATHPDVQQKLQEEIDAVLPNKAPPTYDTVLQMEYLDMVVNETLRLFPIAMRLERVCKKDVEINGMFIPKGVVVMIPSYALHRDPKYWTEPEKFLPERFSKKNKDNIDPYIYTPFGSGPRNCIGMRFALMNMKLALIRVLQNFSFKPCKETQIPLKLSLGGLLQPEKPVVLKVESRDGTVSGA

Cytochrome P450 3A4 [2] = biological target: T1, Cytochrome P450 3A4; assay: Inhibition of human recombinant CYP3A4 expressed in supersomes assessed as decrease in formation of D-luciferin at 1.89 uM using luciferin-IPA as substrate incubated for 10 mins in presence of NADPH by P450-Glo luminescence assay relative to control; format: ADME; conditions: recombinant enzyme
Procedure, shortened: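 P450-Glo assay with supersomes containing POR, cytochrome b5 and recombinant human CYP3A4, 0.1 pmol enzyme. Run in 100 mM KPO4 pH 7.4 with 3 μM Luciferin-IPA, started with NADPH, 10 min at 37 °C. Detection reagent added for 20 min at room temperature, then luminescence read. Final DMSO 0.1%.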

Cytochrome P450 3A4 [3] = biological target: T1, Cytochrome P450 3A4; assay: Inhibition of CYP3A4 in human liver microsomes assessed as formation of 1-hydroxymidazolam at 1.85 uM using midazolam as substrate incubated for 10 mins in presence of NADPH by LC-MS/MS analysis
Cytochrome P450 3A4 [4] = biological target: T1, Cytochrome P450 3A4; assay: Induction of CYP3A4 in CRISPR/Cas9-mediated CYP3A5 knock-out and doxycycline-induced CYP3A4 overexpressing human AsPC1 cells assessed as increase in 1-hydroxymidazolam formation using midazolam as substrate pretreated with doxycycline for 24 hrs followed by incubation with compound at higher concentrations for 24 hrs by LC-MS/MS analysis; format: ADME, cell-based; conditions: aspc1, 24 h
Procedure, shortened: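 AsPC-1 CYP3A5−/− cells with Dox-inducible CYP3A4, 10,000 cells/well, induced with 100 ng/mL doxycycline. 24 h later given compound (16-point 1:2 series, 0.0003–10 μM) plus 5 μM midazolam, final DMSO 0.66%, for 24 h. Quenched with acetonitrile containing warfarin internal standard. 1-Hydroxymidazolam measured by LC-MS/MS and normalized to DMSO control (100%).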

Cytochrome P450 2C8 = biological target: T2, Cytochrome P450 2C8 (Homo sapiens, UniProt P10632); assay: Inhibition of CYP2C8 in human liver microsomes assessed as formation of desethylamodiaquine at 1.85 uM using amodiaquine as substrate incubated for 10 mins in presence of NADPH by LC-MS/MS analysis; format: ADME; procedure, shortened: as §1
T2 sequence (P10632 whole entry): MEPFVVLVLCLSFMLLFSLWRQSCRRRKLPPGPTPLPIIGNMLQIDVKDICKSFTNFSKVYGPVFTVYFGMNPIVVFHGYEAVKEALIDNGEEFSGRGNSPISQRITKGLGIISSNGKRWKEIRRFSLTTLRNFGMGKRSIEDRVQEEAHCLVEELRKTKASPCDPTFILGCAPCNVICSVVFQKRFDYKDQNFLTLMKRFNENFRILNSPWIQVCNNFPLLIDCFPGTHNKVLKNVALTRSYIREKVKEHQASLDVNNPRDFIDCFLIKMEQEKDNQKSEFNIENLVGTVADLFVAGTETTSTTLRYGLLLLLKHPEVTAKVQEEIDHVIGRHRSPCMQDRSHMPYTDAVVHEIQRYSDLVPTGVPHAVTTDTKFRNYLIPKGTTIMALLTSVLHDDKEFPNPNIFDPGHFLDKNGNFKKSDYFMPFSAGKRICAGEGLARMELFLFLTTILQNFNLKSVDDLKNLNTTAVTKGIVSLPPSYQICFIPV

Cytochrome P450 1A2 = biological target: T3, Cytochrome P450 1A2 (Homo sapiens, UniProt P05177); assay: Inhibition of CYP1A2 in human liver microsomes assessed as formation of hydroxytacrine at 1.85 uM using tacrine as substrate incubated for 10 mins in presence of NADPH by LC-MS/MS analysis; format: ADME; procedure, shortened: as §1
T3 sequence (P05177 whole entry): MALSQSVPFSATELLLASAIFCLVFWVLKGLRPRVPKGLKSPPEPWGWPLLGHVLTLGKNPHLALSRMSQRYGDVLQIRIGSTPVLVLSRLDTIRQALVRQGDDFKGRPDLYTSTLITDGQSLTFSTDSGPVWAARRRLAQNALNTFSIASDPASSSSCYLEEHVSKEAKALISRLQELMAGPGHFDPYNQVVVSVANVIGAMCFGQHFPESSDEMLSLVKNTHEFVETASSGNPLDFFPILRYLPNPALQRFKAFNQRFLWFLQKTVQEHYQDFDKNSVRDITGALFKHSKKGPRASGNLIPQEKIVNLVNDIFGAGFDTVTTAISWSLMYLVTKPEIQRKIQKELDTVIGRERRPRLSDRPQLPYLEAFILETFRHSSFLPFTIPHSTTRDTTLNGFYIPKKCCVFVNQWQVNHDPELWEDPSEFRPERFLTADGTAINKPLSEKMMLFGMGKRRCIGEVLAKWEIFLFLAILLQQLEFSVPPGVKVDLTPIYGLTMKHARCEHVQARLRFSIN

Cytochrome P450 3A4 [5] = biological target: T1, Cytochrome P450 3A4; assay: Binding affinity to His-tagged CYP3A4 (unknown origin) expressed in Escherichia coli DH5alpha assessed as type 1 spectral shift to substrate-bound form by UV-vis spectrophotometric titration analysis; format: ADME
Procedure, shortened: (§2)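 Recombinant His-tagged enzyme expressed in E. coli with groESL chaperones, purified by Ni-NTA, CM-sepharose and S-200 gel filtration (Rz ≥1.3). Ligand added stepwise until heme absorbance stopped changing. Difference spectra taken against the ligand-free spectrum. Peak-minus-trough ΔAbs (388–418 nm) plotted against ligand concentration and fitted with equation 2 for Kd.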

Cytochrome P450 2D6 = Cytochrome P450 2D6 (Homo sapiens, UniProt P10635); assay: Inhibition of CYP2D6 in human liver microsomes at 1.85 uM using dextromethorphan as substrate incubated for 10 mins in presence of NADPH by LC-MS/MS analysis; format: ADME; procedure, shortened: as §1
Chain of Cytochrome P450 2D6 (P10635 whole entry): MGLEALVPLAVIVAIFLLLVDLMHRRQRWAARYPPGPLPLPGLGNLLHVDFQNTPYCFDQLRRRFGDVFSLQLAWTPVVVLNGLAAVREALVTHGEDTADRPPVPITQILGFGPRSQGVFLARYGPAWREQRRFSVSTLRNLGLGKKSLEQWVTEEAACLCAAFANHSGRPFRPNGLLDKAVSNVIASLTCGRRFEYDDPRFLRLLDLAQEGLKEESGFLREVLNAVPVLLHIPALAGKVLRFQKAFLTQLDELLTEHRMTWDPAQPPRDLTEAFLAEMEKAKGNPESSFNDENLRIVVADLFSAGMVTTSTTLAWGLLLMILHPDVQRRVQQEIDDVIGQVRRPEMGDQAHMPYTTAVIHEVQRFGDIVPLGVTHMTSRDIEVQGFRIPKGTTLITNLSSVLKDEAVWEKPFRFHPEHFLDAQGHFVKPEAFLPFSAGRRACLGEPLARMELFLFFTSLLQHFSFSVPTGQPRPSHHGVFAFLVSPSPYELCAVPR

ASPC1 [6] = assay: Cytotoxicity against doxycycline-induced CYP3A5 overexpressing wild type human AsPC1 cells assessed as cell growth; format: ADME, cell-based
Procedure, shortened: (§3)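 Cells seeded at 10,000/well. Dox-inducible lines were induced with 100 ng/mL doxycycline, then treated 24 h later with compound at 16 two-fold dilutions (0.0003–10 μM) plus 5 μM midazolam, in 0.66% DMSO final, for 24 h. Phase-contrast confluence imaging followed. Values were normalized to six 0.66% DMSO replicates and fitted with a three-parameter log(inhibitor) vs response curve.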

Cytochrome P450 3A4 [7] = biological target: T1, Cytochrome P450 3A4; assay: Binding affinity to His-tagged CYP3A4 (unknown origin) expressed in Escherichia coli DH5alpha assessed as formation of Soret band at 386 nm with low decrease in low-spin soret maxima at 416 nm by UV-vis spectrophotometric titration analysis; format: ADME; parameters: dose or concentration left out as unconfirmed; procedure, shortened: as §2
ASPC1 [8] = assay: Cytotoxicity against CRISPR/Cas9-mediated CYP3A5 knock-out and lentiviral pLVX-TRE3G-ZsGreen1-CYP3A5 transduced human AsPC1 cells overexpressing CYP3A5 assessed as cell growth; format: ADME, cell-based; procedure, shortened: as §3
ASPC1 [9] = assay: Cytotoxicity against lentiviral pLVX-TRE3G-ZsGreen1-CYP3A5 transduced wild type human AsPC1 cells overexpressing CYP3A5 assessed as cell growth; format: ADME, cell-based; procedure, shortened: as §3
Cytochrome P450 2B6 = biological target: T4, Cytochrome P450 2B6 (Homo sapiens, UniProt P20813); assay: Inhibition of CYP2B6 in human liver microsomes assessed as formation of hydroxybupropion at 1.85 uM using bupropion as substrate incubated for 10 mins in presence of NADPH by LC-MS/MS analysis; format: ADME; procedure, shortened: as §1
T4 sequence (P20813 whole entry): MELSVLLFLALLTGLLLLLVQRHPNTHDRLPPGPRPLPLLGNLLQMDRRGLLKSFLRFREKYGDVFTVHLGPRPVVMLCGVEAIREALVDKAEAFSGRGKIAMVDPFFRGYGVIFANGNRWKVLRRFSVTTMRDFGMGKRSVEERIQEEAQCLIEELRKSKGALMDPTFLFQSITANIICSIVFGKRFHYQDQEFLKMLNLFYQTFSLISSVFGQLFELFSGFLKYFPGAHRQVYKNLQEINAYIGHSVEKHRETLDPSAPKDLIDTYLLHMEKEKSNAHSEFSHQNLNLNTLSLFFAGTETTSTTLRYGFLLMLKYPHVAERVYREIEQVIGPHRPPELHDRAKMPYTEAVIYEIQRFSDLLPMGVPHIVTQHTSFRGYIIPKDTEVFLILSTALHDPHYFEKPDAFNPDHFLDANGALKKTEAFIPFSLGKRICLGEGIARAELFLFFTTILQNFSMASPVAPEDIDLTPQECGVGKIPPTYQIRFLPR

Chain of Cytochrome P450 2C9 (P11712 whole entry): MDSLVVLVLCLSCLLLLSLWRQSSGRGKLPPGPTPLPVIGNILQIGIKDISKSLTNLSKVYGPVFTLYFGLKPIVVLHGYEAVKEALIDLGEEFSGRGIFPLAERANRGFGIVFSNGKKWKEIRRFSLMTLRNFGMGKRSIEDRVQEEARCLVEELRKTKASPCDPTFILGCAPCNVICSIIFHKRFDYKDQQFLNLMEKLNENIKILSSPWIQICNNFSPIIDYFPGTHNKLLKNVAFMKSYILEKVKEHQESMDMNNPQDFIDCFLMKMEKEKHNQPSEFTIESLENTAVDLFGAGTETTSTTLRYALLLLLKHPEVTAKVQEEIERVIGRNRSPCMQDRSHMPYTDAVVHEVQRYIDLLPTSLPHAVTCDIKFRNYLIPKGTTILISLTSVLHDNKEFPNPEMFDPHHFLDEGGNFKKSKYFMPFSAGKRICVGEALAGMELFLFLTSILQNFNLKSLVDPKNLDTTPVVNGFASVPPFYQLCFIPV

CCC(=O)O[C@]1(C(=O)CCl)[C@@H](C)C[C@H]2[C@@H]3CCC4=CC(=O)C=C[C@]4(C)[C@@]3(F)[C@@H](O)C[C@@]21C [CLOBETASOL PROPIONATE]
inhibition (INH) (Cytochrome P450 2C9): Not Active | inhibition (INH) (Cytochrome P450 3A4 [1]): Not Active | inhibition (INH) (Cytochrome P450 3A4 [2]): Not Active | inhibition (INH) (Cytochrome P450 3A4 [3]): Not Active | Activity (Cytochrome P450 3A4 [4]): Active | inhibition (INH) (Cytochrome P450 2C8): Not Active | inhibition (INH) (Cytochrome P450 1A2): Not Active | Activity (Cytochrome P450 3A4 [5]): Active | inhibition (INH) (Cytochrome P450 2D6): Not Active | Activity (ASPC1 [6]): Non-Toxic | Activity (Cytochrome P450 3A4 [7]): Active | Activity (ASPC1 [8]): Non-Toxic | Activity (ASPC1 [9]): Non-Toxic | inhibition (INH) (Cytochrome P450 2B6): Not Active
